The source of these data is ChEMBL document CHEMBL1129387, “Synthesis and biological activity of 1 alpha, 25-dihydroxy-18-norvitamin D3 and 1 alpha, 25-dihydroxy-18,19-dinorvitamin D3” (1996).

The structures appear in SMILES notation. Where “and” joins values, the source holds several entries; their conditions need not be identical. Equal values may be shown once.

The species named for test [1] is Rattus norvegicus. The experiment in a line: Support of Serum Calcium Transport mobilization response of Vitamin D-Deficient Rats on a low-calcium diet(amount 650 pmol). It counts as functional, organism-based. The gist of the method: (§1)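 Weanling male rats deficient in vitamin D, held on a low-calcium (0.02% Ca) diet, dosed intraperitoneally each day for 7 days in 0.1 mL of 95:5 propylene glycol/ethanol, with vehicle controls. Serum calcium was measured by automatic titrator 24 h after the last dose as the index of bone calcium mobilization. At least 5 rats/group; mean ± SEM; Student's t-test.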

Test [2] is filed under the species Rattus norvegicus. Put plainly: Support of Serum Calcium Transport mobilization response of Vitamin D-Deficient Rats on a low-calcium diet(amount 1300 pmol). The test is classed as functional, organism-based. An outline of the steps: as §1
For test [3], the system named is Rattus norvegicus. Put plainly: Bone Calcium mobilization response of Vitamin D-Deficient Rats to a single Intravenous Injection (amount 260 pmol). It counts as functional, organism-based. The gist of the method: (§2)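 Vitamin D-deficient weanling male rats, 3 weeks on a 0.47% Ca diet then 1 week on 0.02% Ca. A single intravenous dose was given in 0.1 mL of 95:5 propylene glycol/ethanol, with vehicle controls. Serum calcium was measured by automatic titrator 24 h after dosing. The rise in serum Ca on the low-Ca diet is taken as bone calcium mobilization. At least 5 rats/group; mean ± SEM.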

The subject of test [4] is Rattus norvegicus. Put plainly: Intestinal Calcium Transport mobilization response of Vitamin D-Deficient Rats to a single Intravenous Injection amount 260 pmol). The test is classed as functional. An outline of the steps: (§3)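 Vitamin D-deficient weanling male rats, 3 weeks on a 0.47% Ca diet then 1 week on 0.02% Ca. A single intravenous dose was given in 0.1 mL of 95:5 propylene glycol/ethanol, with vehicle controls. After 24 h, the proximal 10 cm of intestine was taken for everted-sac calcium transport, expressed as serosal:mucosal (S/M) Ca ratio. At least 5 rats/group; mean ± SEM.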

The species entered for test [5] is Rattus norvegicus. The experiment in a line: Serum Calcium Transport mobilization response of Vitamin D-Deficient Rats on a low-calcium diet(amount 500 pmol). It counts as functional, organism-based. The gist of the method: as §1
For test [6], the species on record is Rattus norvegicus. The experiment in a line: Support of Intestinal Calcium Transport mobilization response of Vitamin D-Deficient Rats on a low-calcium diet(amount 650 pmol). The test is classed as functional. The gist of the method: (§4)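 Vitamin D-deficient weanling male rats kept on a 0.02% Ca diet. Compound given intraperitoneally daily for 7 days in 0.1 mL of 95:5 propylene glycol/ethanol; controls got vehicle. Killed 24 h after the last dose. Intestinal Ca transport by everted sac (proximal 10 cm), reported as S/M ratio. At least 5 rats/group; mean ± SEM; Student's t-test.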

Test [7] is filed under the species Rattus norvegicus. The experiment in a line: Support of Intestinal Calcium Transport mobilization response of Vitamin D-Deficient Rats on a low-calcium diet(amount 1300 pmol). It counts as functional. An outline of the steps: as §4
The species named for test [8] is Rattus norvegicus. The experiment in a line: Intestinal Calcium Transport mobilization response of Vitamin D-Deficient Rats on a low-calcium diet(amount 500 pmol). It counts as functional. The gist of the method: as §4
For test [9], the species on record is Rattus norvegicus. The experiment in a line: Support of Serum Calcium Transport mobilization response of Vitamin D-Deficient Rats on a low-calcium diet(amount 500 pmol). The test is classed as functional, organism-based. The gist of the method: as §1
The species entered for test [10] is Rattus norvegicus. Put plainly: Support of Serum Calcium Transport mobilization response of Vitamin D-Deficient Rats on a low-calcium diet(amount 260 pmol). The test is classed as functional, organism-based. The gist of the method:
as §1

The species named for test [11] is Rattus norvegicus. Put plainly: Support of Serum Calcium Transport mobilization response of Vitamin D-Deficient Rats on a low-calcium diet(amount 1000 pmol). The test is classed as functional, organism-based. The gist of the method:
as §1

Test [12] is filed under the species Rattus norvegicus. The experiment in a line: Support of Intestinal Calcium Transport mobilization response of Vitamin D-Deficient Rats on a low-calcium diet(amount 1000 pmol). It counts as functional. An outline of the steps:
as §4

Test [13] is filed under the species Rattus norvegicus. The experiment in a line: Support of Serum Calcium Transport mobilization response of Vitamin D-Deficient Rats on a low-calcium diet(amount 130 pmol). It counts as functional, organism-based. The gist of the method:
as §1

The species named for test [14] is Rattus norvegicus. Put plainly: Support of Intestinal Calcium Transport mobilization response of Vitamin D-Deficient Rats on a low-calcium diet(amount 500 pmol). The test is classed as functional. The gist of the method:
as §4

The species entered for test [15] is Rattus norvegicus. The experiment in a line: Support of Intestinal Calcium Transport mobilization response of Vitamin D-Deficient Rats on a low-calcium diet(amount 130 pmol). The test is classed as functional. An outline of the steps:
as §4

The species named for test [16] is Rattus norvegicus. The experiment in a line: Support of Intestinal Calcium Transport mobilization response of Vitamin D-Deficient Rats on a low-calcium diet(amount 260 pmol). It counts as functional. An outline of the steps:
as §4

The subject of test [17] is Rattus norvegicus. Put plainly: Bone Calcium mobilization response of Vitamin D-Deficient Rats to a single Intravenous Injection of (amount 260 pmol). It counts as functional, organism-based. The gist of the method:
as §2

Test [18] deals with Rattus norvegicus. The experiment in a line: Intestinal Calcium Transport mobilization response of Vitamin D-Deficient Rats to a single Intravenous Injection of D3 (amount 260 pmol). The test is classed as functional. The gist of the method:
as §3

As to `C=C1/C(=C\C=C2/CCC[C@@H]3C([C@H](C)CCCC(C)(C)O)CC[C@@H]23)C[C@@H](O)C[C@@H]1O` (some centres undefined), the Serum Ca2+ in test [1] was found to be 5.2; in [2] it was 5.6; in test [3], 4.4; in test [5], 5.1. Besides, the “Ca2+ transport” value in test [4] was 3.9; in test [6], 5.4; in test [7], 5.5; in test [8], 4.1.

As for `C[C@H](CCCC(C)(C)O)C1CC[C@H]2/C(=C/C=C3C[C@@H](O)C[C@H](O)C3)CCC[C@H]12` (some centres undefined), the Serum Ca2+ in test [9] turned out to be 5.6; in test [10], 4.9; in test [11], 5.5; in [13], 4.8. Moreover, the “Ca2+ transport” value in test [12] was 6.9; in test [14] it was 6.2; in test [15] it was 3.7; in test [16], 4.8.

Consider `C=C1/C(=C\C=C2/CCC[C@]3(C)[C@@H]([C@H](C)CCCC(C)(C)O)CC[C@@H]23)C[C@@H](O)C[C@@H]1O` [CALCITRIOL], for which the Serum Ca2+ in [10] is 5.4 and 7.1; in test [17] it was 4.8; in [5], 5.5; in test [13], 5.8. In addition, the “Ca2+ transport” value in test [18] is 5; in test [15] it was 6.8; in test [8] it was 5.7; in [16] it was 7.6.
